ADAM17 inh: ADAM17 inhibitors, primary screen, biochemical, QFRET. Disintegrin and metalloproteinase domain-containing protein 17 (Homo sapiens), P78536. recombinant ADAM17, EDANS/DABCYL FRET peptide cleavage. inhibition, % at 6.95 µM. 0.83% of 370,000 active;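 active = inhibition above the mean of compounds lying between control limits plus 3 SD, set per campaign, cut at about 8.5% in these data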;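 note: 0% = DMSO-only wells as the low control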
KLK7 zymogen act: proKLK7 zymogen activators, primary screen, biochemical, fluorescence intensity. Kallikrein-7 (Homo sapiens), P49862. purified proKLK7, EDANS-DABCYL substrate fluorescence; 100% is mature enzyme control, 0% vehicle. activation, % at 7 µM. 0.9% of 370,000 active. AID 652039, 2013;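 active = activation above the mean of all tested compounds plus 3 SD, computed per campaign excluding outliers beyond control limits, cut at about 13% in these data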
Target sequence (P49862 whole entry, looked up): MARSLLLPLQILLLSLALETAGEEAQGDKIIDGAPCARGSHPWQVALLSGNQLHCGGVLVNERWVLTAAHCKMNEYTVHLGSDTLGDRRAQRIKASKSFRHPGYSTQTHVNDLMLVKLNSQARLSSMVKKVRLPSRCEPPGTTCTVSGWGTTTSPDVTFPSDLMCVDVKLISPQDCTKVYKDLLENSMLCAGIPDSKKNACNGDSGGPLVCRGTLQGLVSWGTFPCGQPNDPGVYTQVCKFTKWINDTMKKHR
JMJD2C inh: inhibitors of GASC-1 histone demethylase, primary screen, biochemical, fluorescence, DELFIA europium. Lysine-specific demethylase 4C (Homo sapiens), Q9H3R0. GST-JMJD2C(1-420) H3K9me3 demethylation. inhibition, % at 2.35 µM. 0.069% of 330,000 active. AID 2099, 2009;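 active = more than half of a compound's replicate wells show inhibition beyond 50%, single wells judged on their own value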;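 note: signal counts dimethyl H3K9 product captured on neutravidin plate; 0% = median of DMSO wells and 100% = 0.3 times that DMSO median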
ADAM10 inh: human ADAM10 inhibitors, primary screen, biochemical, QFRET, HTS; inhibition, % at 7 µM; Disintegrin and metalloproteinase domain-containing protein 10 (Homo sapiens), O14672; 0.62% of 370,000 active; AID 720582, 2013; recombinant ADAM10, EDANS/DABCYL FRET peptide cleavage, 3 h;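 active = inhibition above a per-campaign cutoff equal to the mean of compounds falling between control-based bounds plus 3 SD, cut at about 20% in these data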;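 note: 0% = DMSO wells while the 100% control is not disclosed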
NR2E3 ag-1: NR2E3 agonists in two-hybrid cells, primary screen, cell-based, luminescence, CHO-S, Gal4-NCOR/VP16-NR2E3; Photoreceptor-specific nuclear receptor (Homo sapiens), Q9Y5X4; luciferase; inhibition of corepressor binding, % at 3.98 µM; 0.35% of 360,000 active;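 active = inhibition above the mean of all tested compounds plus 3 SD, cut at about 70% in these data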;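 note: 0% = DMSO with NR2E3 transfected cells and 100% = cells lacking NR2E3 construct; higher means lower luciferase signal from less NR2E3 corepressor binding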
Target sequence (Q9Y5X4 whole entry, looked up, the tested form may be a part): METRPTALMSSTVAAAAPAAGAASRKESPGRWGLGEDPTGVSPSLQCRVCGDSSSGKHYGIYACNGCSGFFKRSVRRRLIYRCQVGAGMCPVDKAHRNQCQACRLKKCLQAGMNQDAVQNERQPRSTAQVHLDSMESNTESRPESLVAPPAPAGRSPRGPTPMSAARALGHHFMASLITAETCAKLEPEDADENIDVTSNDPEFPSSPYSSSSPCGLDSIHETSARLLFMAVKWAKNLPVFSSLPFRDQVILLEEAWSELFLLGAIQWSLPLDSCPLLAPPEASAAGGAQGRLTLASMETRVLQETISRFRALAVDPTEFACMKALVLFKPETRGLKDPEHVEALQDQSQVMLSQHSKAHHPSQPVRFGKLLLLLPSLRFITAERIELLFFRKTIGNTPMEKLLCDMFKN
NR2E3 ag-2: inhibitors of NR2E3-RetCOR corepressor binding, primary screen, NR2E3 agonist project, biochemical, TR-FRET, GST-NR2E3, biotin-RetCOR; Photoreceptor-specific nuclear receptor (Homo sapiens), Q9Y5X4; 1536-well; inhibition of corepressor binding, % at 4.78 µM; 0.12% of 320,000 active; AID 2300, 2010;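 active = percent inhibition above the cutoff of mean plus 3 SD of all tested compounds, set per screening campaign, cut at about 20% in these data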;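 note: 0% = DMSO wells and 100% = biotin wells as full block of FRET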
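Assay system: NR2E3–RetCOR corepressor complex. Quantity: 1.35 nM GST-NR2E3. Buffer or medium: pH 7.5 Tris-based buffer. Reagent: biotinylated RetCOR corepressor at 7 nM final. Schedule: 5 h at 4 °C. Detection: TR-FRET, emission read at 617 and 671 nm. Replicates: one well per compound, singlicate testing.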
ADAM10 confirm: human ADAM10 inhibitors, confirmation, biochemical, QFRET, triplicate; 1% of 2,100 active; inhibition, % at 6.95 µM; AID 743208, 2013; shares compounds with ADAM10 inh; ADAM10 QFRET peptide cleavage, EDANS fluorescence;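 active = inhibition above about 20% chosen separately for each screening run, limit read from the data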;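 note: 0% = DMSO wells and 100% = marimastat wells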
ADAM17 counter: ADAM17 inhibitors, counter-screen for ADAM10 exosite inhibitor project, biochemical, QFRET, high throughput; shares compounds with ADAM10 inh; ADAM17 QFRET peptide cleavage, EDANS fluorescence; inhibition, % at 6.95 µM; 0.5% of 2,100 active; AID 743214, 2013;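 active = mean triplicate inhibition above the solvent-only control wells' mean plus 3 SD, cut at about 12% in these data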;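 note: 0% = DMSO wells and 100% = marimastat wells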
ADAM10 counter: ADAM10 inhibitors, counter-screen for ADAM17 exosite inhibitor project, biochemical, FRET, human ADAM10; shares compounds with ADAM17 inh; recombinant ADAM10, EDANS/DABCYL FRET peptide cleavage, 3 h; AID 743256, 2014; 47% of 2,900 active; inhibition, % at 6.95 µM;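 active = mean inhibition over the triplicate runs exceeds the activity threshold set in the earlier primary screen, cut at about 20% in these data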;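 note: 0% = DMSO wells and 100% = marimastat wells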
ADAM17 confirm: ADAM17 inhibitors, hit retest, confirmation, biochemical, QFRET peptide cleavage; shares compounds with ADAM17 inh; recombinant ADAM17, EDANS/DABCYL QFRET peptide cleavage; inhibition, % at 6.95 µM; 65% of 2,900 active;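 active = mean inhibition across replicates above the hit cutoff set in the primary screen, cut at about 8.5% in these data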;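 note: 0% = DMSO wells and 100% = marimastat wells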
An asterisk follows results filed as active; i = inactive; ? = inconclusive; . = not tested or not shown; ! = a repeat was not active. Shown are actives, neighbours in structure and some others; about 2.5% of the full set was active somewhere.

SMILES	ADAM17 inh	KLK7 zymogen act	JMJD2C inh	ADAM10 inh	NR2E3 ag-1	NR2E3 ag-2	ADAM10 confirm	ADAM17 counter	ADAM10 counter	ADAM17 confirm
CC12CCC(=O)N1C(C(=O)N1CCN(S(=O)(=O)c3ccc(F)c(F)c3)CC1)CS2 (stereo not drawn)	0.6	0.0	8.4	-10.0	11.7	0.7	.	.	.	.
CCCCNC(=O)C1(C)CCCCN1C(=O)c1ccno1 (stereo not drawn)	-2.5	-0.2	.	-8.1	1.0	.	.	.	.	.
COC(=O)[C@]12C[C@H](CC(=O)NCc3cccc(C(F)(F)F)c3)C(=O)N(Cc3ccco3)C1=C[C@H](C(C)C)O[C@@H]2C1CC1	11.8*	-0.7	.	24.3*	.	.	1.9	2.1	49.4*	24.2*
Cc1cc(C)cc(NC(=O)C(OC(=O)c2cccs2)c2ccccc2)c1 (stereo not drawn)	10.9*	-0.6	-1.6	20.8*	-3.0	-1.9	4.6	1.8	11.5	7.9
O=C(/C=C/c1cccc(C(F)(F)F)c1)Nc1cccc(C(F)(F)F)c1	12.2*	0.7	13.2	25.8*	-9.7	1.3	7.6	3.3	29.3*	16.5*
C[C@H](NC(=O)c1nc[nH]c1C(=O)N[C@@H](Cc1ccccc1)C(=O)OCc1ccccc1)C(=O)OC(C)(C)C	10.6*	0.4	-7.6	24.4*	23.7	2.9	9.7	2.9	26.1*	13.6*
COC(=O)[C@]12C[C@H](CC(=O)NCc3cccc(C(F)(F)F)c3)C(=O)N(CCc3ccc(OC)c(OC)c3)C1=C[C@H](C1CCCC1)O[C@@H]2C	9.0*	-0.4	.	27.7*	.	.	7.6	1.6	27.0*	12.0*
O=C(Nc1cc(Cl)cc(Cl)c1)c1cccc(OC(F)F)c1	11.5*	0.2	?	27.4*	-9.8	2.8	7.3	2.1	23.3*	13.5*
CC(C)C[C@H](NC(=O)[C@@H]1Cc2c([nH]c3ccccc23)C2c3ccccc3C(=O)N21)C(=O)N1CCC[C@@H]1C(=O)O (stereo partly drawn)	-17.8	1.5	2.2	-57.1	-4.5	-4.1	.	.	.	.
COc1ccc(NC(=O)c2ccc3c(=O)n(-c4ccc(OC)cc4OC)c(=S)[nH]c3c2)cc1	9.1*	-0.4	9.8	24.1*	-37.4	0.0	3.6	0.6	18.1	4.4
COC(=O)c1ccc2nc(-c3ccc(C)cc3)c(CC(C)(C)C)n2c1	5.2	1.1	.	12.3	.	.	.	.	.	.
CCOC(=O)/C=C1\NC(C)(C)Cc2cc(OC)c(OC)cc21	-9.3	5.6	1.4	-61.1	-1.6	3.6	.	.	.	.
CC(C)C[C@H](NC(=O)c1nc[nH]c1C(=O)N1CCC(C)CC1)C(=O)OCc1ccccc1	-1.8	0.5	8.7	-2.6	33.5	-0.9	.	.	.	.
CC(c1cccs1)N(C)Cc1nc(CCc2ccccc2)no1 (stereo not drawn)	-1.1	0.1	7.0	0.7	-19.2	2.8	.	.	.	.
Cc1cccc(NC(=O)c2nc[nH]c2C(=O)N[C@@H](C)c2ccccc2)c1	10.0*	0.1	-0.6	26.2*	19.5	-0.9	8.6	2.8	29.1*	14.6*
CCOC(=O)c1c(C)[nH]c(C(=O)OCC(=O)c2ccccc2)c1C	-1.3	0.2	1.2	4.8	-136.0	1.8	.	.	.	.
COc1ccc(C(=O)OCCCN(C)C2CN(Cc3cn(Cc4ccccc4F)nn3)S(=O)(=O)C2)cc1OC (stereo not drawn)	0.0	0.3	.	3.2	.	.	.	.	.	.
COc1ccc(C)cc1NC(=O)C(Sc1nnc(-c2ccncc2)n1-c1ccc(Cl)cc1)c1ccccc1 (stereo not drawn)	11.3*	0.4	-3.9	24.9*	-24.3	1.9	3.2	2.1	30.5*	21.7*
Cc1ccc(NC(=O)N(Cc2ccco2)Cc2cc3cc(C)cc(C)c3nc2Cl)cc1	-5.1	-0.1	18.9	2.2	.	.	.	.	.	.
COc1ccc(N/N=C(/C(N)=O)C2=NC(C)(C)Cc3ccccc32)cc1	13.8*	-0.2	4.4	28.2*	-5.6	-0.9	2.7	0.3	8.6	4.7
COc1cc(NC(=O)c2cnc(N)s2)cc(C(=O)Nc2cccc(C(F)(F)F)c2)c1	9.8*!	0.0	-13.5	19.9*!	-3.7	2.5	6.4	2.0	22.2*	14.0*
CCc1nc2ccc(C(=O)Nc3cccc(NS(C)(=O)=O)c3)cn2c1N(CC)Cc1cccc(Br)c1	14.9*	0.3	.	36.0*	-6.8	.	8.9	2.6	23.3*	13.4*
CCOC(=O)c1cc(-c2ccccc2C)nn1CC1CC(c2ccc(OC)cc2)=NO1 (stereo not drawn)	10.3*	1.2	-3.6	20.9*	-4.8	2.9	5.3	1.4	17.8	10.2*
CCCCn1nc2cc(C(=O)NC[C@@H]3CCCO3)ccc2c1OCC	-228.2	7.3	9.0	i	6.3	0.6	.	.	.	.
CC1CN(C(=O)C(C)Sc2nc3ccccc3s2)CC(C)O1 (stereo not drawn)	0.5	-0.2	6.4	3.4	7.3	-3.9	.	.	.	.
Cc1ccccc1C1NC(=O)c2ccccc2O1 (stereo not drawn)	-5.3	-1.5	-12.2	-20.0	-3.3	3.5	.	.	.	.
COc1ccc2c(c1)CCC1C2CCC2(C)C(O)C(=O)CC12 (stereo not drawn)	-4.8	-0.6	.	-8.9	-18.9	.	.	.	.	.
CCOC(=O)c1c(C)[nH]c(C(=O)N2CCC(C(=O)OCC)CC2)c1C	-2.9	-0.4	19.8	-4.1	0.6	1.4	.	.	.	.

Screening results deposited in PubChem BioAssay by several laboratories.
